Sampled rows, rich in hits. Any-hit rate of the full collection: about 2%.
DNMT1 inh: human DNMT1 methyltransferase inhibitors, primary screen, biochemical, molecular beacon, fluorescence, HinP1I cleavage, uHTS. inhibition (reported as % activation of signal), % at 10 µM. 360,000 tested, 0.83% active
STEP inh: STEP phosphatase inhibitors, primary screen, biochemical, fluorescence intensity, uHTS; recombinant STEP, OMFP fluorogenic substrate; inhibition, % at 20 µM; 360,000 tested, 0.25% active;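 active = inhibition at 20 µM, scaled per plate between control wells, above about 37%, limit read from the data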
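medium = Bis-Tris buffer pH 6.0, 2.5 mM DTT, 0.005% Tween 20 | test system = STEP (striatal-enriched tyrosine phosphatase) enzyme, cell-free | measure = normalized % inhibition | compound dosing = 20 µM, 1% DMSO | also added = 25 µM OMFP | schedule = reaction 20 min, ambient temperature | measured by = fluorescence read at 480 nm ex / 540 nm em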
CSN deneddyl inh: inhibitors of CSN-mediated cullin deneddylation, primary screen, biochemical, fluorescence polarization, uHTS; Purified CSN, SCF-Nedd8-OG deneddylation; inhibition, % at 12.5 µM; 360,000 tested, 0.38% active;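 active = pattern-corrected inhibition above about 35%, with an unprinted fluorescence ratio check between 0.5 and 1.5, limit read from the data, passing the limit was not always enough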
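Assay system: purified human Csn5 enzyme expressed in HEK293T cells; Input: 0.24 nM Csn5 enzyme, final concentration; Reagent: 10 nM SCFSkp2-Nedd8OG; Compound dosing: 12.5 µM single point; Times: reaction 90 min, room temperature; Technique: fluorescence polarization readout.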
SUMO1-SIM PPI: modulators of SUMO1 protein-protein interactions, primary screen, biochemical, uHTS; Small ubiquitin-related modifier 1 (Homo sapiens), P63165; SUMO1 binding to a labelled peptide, TR-FRET, 1 h; inhibition, % at 20 µM; 360,000 tested, 0.33% active; in the data active = inhibition above about 37%
Target sequence (P63165 whole entry, looked up): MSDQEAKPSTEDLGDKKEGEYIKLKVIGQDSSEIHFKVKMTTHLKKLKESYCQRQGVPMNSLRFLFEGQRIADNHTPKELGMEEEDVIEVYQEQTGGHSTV
LMPTP inh: LMPTP phosphatase inhibitors, primary screen, biochemical, fluorescence intensity, uHTS; Low molecular weight phosphotyrosine protein phosphatase (Homo sapiens), P24666; recombinant LMPTP-A, OMFP fluorogenic substrate; AID 651560, 2012; inhibition, % at 20 µM; 360,000 tested, 0.22% active;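 active = compounds that cut the enzyme signal by at least half of the control window in the single-dose screen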
Target sequence (P24666 whole entry, looked up): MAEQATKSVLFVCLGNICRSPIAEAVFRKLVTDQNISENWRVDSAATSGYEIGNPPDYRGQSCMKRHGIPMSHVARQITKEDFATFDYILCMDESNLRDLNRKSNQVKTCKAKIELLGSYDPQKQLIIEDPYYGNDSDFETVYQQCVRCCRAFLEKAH
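Test system – LMPTP-A enzyme · Amount – LMPTP-A at 0.625 nM final in the reaction · Buffer or medium – Bis-Tris pH 6.0, DTT, detergent · Reagent – OMFP 400 µM · Doses – single 20 µM dose · Schedule – reaction 50 min, room temperature, dark · Detection – fluorescence intensity of OMFP turnover product · Evaluation – percent inhibition versus substrate-only and uninhibited controls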
Scp-1 inhibitor: Scp-1 phosphatase inhibitors, primary screen, biochemical, colorimetric, uHTS. Carboxy-terminal domain RNA polymerase II polypeptide A small phosphatase 1 (Homo …. Recombinant Scp1, phosphopeptide, malachite green phosphate absorbance. inhibition, % at 20 µM. 340,000 tested, 0.88% active. AID 493091, 2011;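 active = inhibition above about 50% at 20 µM, limit read from the data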
Target sequence (Q9GZU7 76-261 limits assumed): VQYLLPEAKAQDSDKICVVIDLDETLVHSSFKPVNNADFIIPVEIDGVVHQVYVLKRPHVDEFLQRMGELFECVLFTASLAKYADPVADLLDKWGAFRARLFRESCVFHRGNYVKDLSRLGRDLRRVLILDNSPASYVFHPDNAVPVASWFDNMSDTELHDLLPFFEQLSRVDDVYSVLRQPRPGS
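System: truncated SCP-1 phosphatase (76-261aa); medium: Tris acetate buffer pH 5.5 with MgCl2 and Tween-20; incubation: 45 min room-temperature reaction, 5 min colour, 30 min stabiliser; compound: single 20 µM dose, 1% DMSO; reagent: Phosphorylated 17-residue peptide substrate; read-out: % inhibition at 20 µM; technique: colorimetric free-phosphate detection, absorbance 630 nm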
CSN deneddyl val: Csn5 deneddylation inhibitors, confirmation, biochemical, fluorescence polarization, single concentration, SCF-Nedd8OG substrate; shares compounds with CSN deneddyl inh; Csn5 deneddylation of SCF-Nedd8OG, 90 min; inhibition, % at 16.6 µM; 540 tested, 62% active
MMP-2 counter: MMP-2 protease inhibition counter-screen, confirmation, counter-screen for CSN deneddylation inhibitor project, biochemical, fluorescence, single concentration; inhibition, % at 16.6 µM; AID 720655, 2013; recombinant MMP-2, FRET substrate fluorescence, 60 min; 540 tested, 33% active; shares compounds with CSN deneddyl inh;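 active = corrected plate-normalized z-score of 5 or more, or -5 or less, or inhibition of 15% or more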
Thrombin cntr: counter-screen for CSN deneddylation inhibitors: bovine thrombin inhibition. shares compounds with CSN deneddyl inh. bovine thrombin cleavage of Ub4-pepOG, fluorescence polarization. AID 720656. inhibition, % at 16.6 µM. 540 tested, 49% active;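 active = inhibition at or above a set limit, with a fluorescence interference ratio between 0.5 and a set maximum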
Hits are given with their value; 0 = inactive; - = not tested or not shown. Rule as the data show it, unless noted: active = inhibition above about 50%; inactive = the rest.

SMILES	DNMT1 inh	STEP inh	CSN deneddyl inh	SUMO1-SIM PPI	LMPTP inh	Scp-1 inhibitor	CSN deneddyl val	MMP-2 counter	Thrombin cntr
CCOc1ccc(N2CC(C(=O)Nc3cccnc3)CC2=O)cc1 (stereo not drawn)	0	0	0	0	0	0	-	-	-
Cc1cccc(NC(=O)c2ccc3c(c2)CCN3S(C)(=O)=O)c1	0	0	0	0	0	0	-	-	-
Cc1cccc(C)c1NC(=O)CN(C)CC(=O)N1CC(=O)Nc2ccccc21	0	0	0	0	0	0	-	-	-
CCOC(=O)CNC(=S)n1ncnc1N	0	0	0	0	0	0	-	-	-
CC(OC(=O)c1ccccn1)C(=O)Nc1ccc2c(c1)OCCO2 (stereo not drawn)	0	0	0	0	0	0	-	-	-
CN(C)S(=O)(=O)c1ccc(C(=O)OCc2nnc(-c3ccccc3)o2)cc1	0	0	0	0	0	0	-	-	-
O=[N+]([O-])c1ccc(N/N=C/c2c[nH]c3ccccc23)cc1	0	0	57.3	0	0	0	55.9	0	56.8
COc1ccc(N=Cc2c(O)c3ccccc3n2C(C)=O)cc1	0	0	61	0	0	0	50	0	56
O=C1NCCCc2c1oc1cc(Br)c(O)c(Br)c21	0	0	0	0	0	0	-	-	-
O=C(CSc1n[nH]c(=O)[nH]c1=O)Nc1ccc2c(c1)C(=O)c1ccccc1C2=O	0	88	48	96	69	82	-	69	0
N#C/C(=C\c1cccs1)c1nc2ccccc2[nH]1	0	0	0	0	0	0	-	-	-
COc1ccc(NS(=O)(=O)c2cccc(C(=O)N/N=C/c3ccccc3OC)c2)cc1	0	0	0	0	0	0	-	-	-
O=C(N/N=C/c1ccco1)c1cc([N+](=O)[O-])cc([N+](=O)[O-])c1	0	0	0	0	0	0	-	-	-
Nc1ccc(Cn2ccc3c4c(N)nc(N)nc4ccc32)cc1	0	0	39.4	0	64.3	0	93.4	0	0
COc1cc(-c2nnc(SCc3cc(=O)oc4cc(O)c(O)cc34)o2)cc(OC)c1OC	64	0	47	0	63	73	-	32	34
Cc1cc(/C=C2\SC(=S)N(C)C2=O)c(C)n1-c1cccc(O)c1	0	0	37	0	0	0	71	0	94
Cc1ccc(C(=O)NCCCNCCCNC(=O)c2ccc(C)nc2)cn1	0	0	0	0	0	0	-	-	-
COc1ccc2nc(C)cc(N/N=C/c3ccc(F)cc3)c2c1	55	0	45	0	0	0	92	16	0
Cc1ccc(CNc2ccc(O)cc2)cc1	0	0	38.4	68.0	0	0	86.9	0	0
OC(c1cccc(CN2CCCCC2)c1)c1ncc(-c2ccccc2Cl)[nH]1 (stereo not drawn)	0	0	0	0	0	-	-	-	-
COc1ccccc1N=C1NC(=O)/C(=C/c2ccc(N(C)C)cc2)S1	0	0	41	0	0	0	153	-25	21
O=C(CCC(=O)Nc1cccnc1)Nc1cccnc1	0	0	0	0	0	0	-	-	-
Cc1ccc(S(=O)(=O)/N=C2/NC(=O)/C(=C/c3cc([N+](=O)[O-])ccc3O)S2)cc1	0	0	54.9	0	0	0	53.5	-43.9	30.8
O=C(O)CC(NS(=O)(=O)Cc1ccccc1)c1cccc([N+](=O)[O-])c1 (stereo not drawn)	0	0	0	0	0	0	-	-	-
COc1cc(/C=N/NC(=O)c2ccncc2)ccc1OCC(=O)Nc1cccc([N+](=O)[O-])c1	0	0	0	0	0	0	-	-	-
SMILES	DNMT1 inh	STEP inh	CSN deneddyl inh	SUMO1-SIM PPI	LMPTP inh	Scp-1 inhibitor	CSN deneddyl val	MMP-2 counter	Thrombin cntr
CCC(C)NCCOc1ccccc1C (stereo not drawn)	0	0	0	0	0	0	-	-	-
O=C(N/N=C/c1c(O)ccc2ccccc12)c1cccc(C(F)(F)F)c1	0	0	69	0	0	0	63	-25	49
CN(C1CC(C)(C)NC(C)(C)C1)S(=O)(=O)CC12CCC(CC1=O)C2(C)C (stereo not drawn)	0	0	0	0	0	0	-	-	-
CCCc1ccc(O)c(N=Cc2cc(Br)cc(OCC)c2O)c1	0	0	38	0	0	0	89	0	46
COc1ccc(N=C2NC(=O)/C(=C/c3ccc(O)c(OC)c3)S2)cc1	0	0	37	0	0	0	64	0	35
CCOc1cc(/C=C(/C#N)C(=O)Nc2ccc(O)cc2)cc(Br)c1O	0	0	63	0	0	0	0	0	68
O=S(=O)(Cc1ccco1)Cc1nc(-c2ccc(Cl)cc2)cs1	0	0	0	0	0	0	-	-	-
Cc1ccc(NC(=O)c2noc(C(C)C)c2[N+](=O)[O-])cc1	0	0	0	0	0	0	-	-	-
COc1cccc2cc(-c3cc(=O)oc4ccc(OCC(C)=O)cc34)oc12	0	0	0	0	0	0	-	-	-
CN(C)c1ccc(/C=C2\CCC/C(=C\c3ccccc3)C2=O)cc1	0	0	73.5	0	0	0	90.8	0	36.1
O=C(O)CSc1nc(SCc2ccccc2Cl)nc2c1CCCC2	0	0	0	0	0	0	-	-	-
CCN(CC)S(=O)(=O)c1cccc(C(=O)N/N=C(\C)c2ccc(O)cc2O)c1	0	0	37	0	0	0	92	-27	79
CN1C(=O)[C@H]2[C@@H](/C=C/c3ccccc3)N3C(=O)CN(Cc4ccc(-c5ccccc5)cc4)C(=O)[C@@]3(Cc3ccccc3)[C@H]2C1=O	0	0	0	0	0	0	-	-	-
O=C(CCCC(=O)c1ccccc1)Nc1ccc(F)cc1	0	0	0	0	0	0	-	-	-
